These results are taken from ChEMBL document CHEMBL1126930, “New analogues of N-(2-aminoethyl)-4-chlorobenzamide (Ro 16-6491). Some of the most potent monoamine oxidase-B inactivators” (J Med Chem, 1993).

By IC50 is commonly meant the concentration needed to halve the response being measured.

This assay can be described thus: Inhibition of mitochondrial Monoamine oxidase-B purified from bovine liver. Summed up:
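MAO-B purified from bovine liver mitochondria. Enzyme preincubated 20 min with various inactivator concentrations. 10 μL aliquots then assayed for remaining activity in 490 μL of 1 mM benzylamine hydrochloride in 50 mM Tris-HCl, pH 9.0. IC50 extrapolated from plots of percent activity remaining versus inhibitor concentration. Duplicate runs varied by 0–5%.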

For `NCCNC(=O)c1cccc(Br)c1`, the IC50 was determined as 52 nM.
Then `NCCNC(=O)c1ccccc1Cl`, with 490 nM; and `NCCNC(=O)c1ccc(I)cc1`, with 170 nM.
In the case of `NCCNC(=O)c1ccc(F)cc1`, the IC50 amounted to 56 nM.
Then `NCCNC(=O)c1ccc([N+](=O)[O-])cc1`, with 48200 nM; and `NCCNC(=O)c1ccccc1[N+](=O)[O-]`, with 2170 nM.
Turning to `NCCNC(=O)c1ccc(Cl)cn1` [LAZABEMIDE], inhibition was half-maximal at 30 nM (IC50).
In turn, `NCCNC(=O)c1cccc(I)c1` came in with an IC50 of 37 nM.
Then `NCCNC(=O)c1cccc(Cl)c1`, with 120 nM; and `NCCNC(=O)c1ccccc1Br`, with 1200 nM; and `NCCNC(=O)c1ccc(Br)cc1`, with 42 nM.
The compound `NCCNC(=O)c1cccc(F)c1` had an IC50 of 200 nM.
In turn, `NCCNC(=O)c1ccccc1I` registered an IC50 of 61500 nM.
Then `NCCNC(=O)c1ccccc1`, with 250 nM.
`NCCNC(=O)c1cccc([N+](=O)[O-])c1` gave an IC50 of 60 nM.
The compound `NCCNC(=O)c1ccccc1F` had an IC50 of 160 nM.
Then `NCCNC(=O)c1ccc(Cl)cc1`, with 45 nM.
